Laboratory results as given in ChEMBL document CHEMBL4138098, “Synthesis and pharmacological evaluation of neurosteroid photoaffinity ligands” (Eur J Med Chem, 2017).
Calls of active or inactive are those of the source. The calls are words filed in the database; no cut-off is given here.

Tests used:
[1] = biological target: T1, GABA-A receptor; alpha-1/beta-3/gamma-2 (Homo sapiens) (UniProt P14867+P18507+P28472); experiment: Induction of [3H]azietomidate photoincorporation at human GABAA receptor alpha1beta3gamma2 expressed in HEK293 TetR cells at 30 uM after 30 mins by liquid scintillation counting method; type: cell-based
Procedure, shortened: (§1)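 Purified FLAG-tagged human α1β3γ2 GABAAR from tetracycline-inducible HEK293S cells, in 5 mM CHAPS/0.2 mM asolectin. Equilibrated 30 min at 4°C with 3 μM [3H]azietomidate or 1 μM [3H]R-mTFD-MPAB, then with test drug (final methanol 0.5%) for another 30 min at 4°C. Irradiated on ice at 365 nm for 30 min. Stained subunit bands excised from SDS-PAGE gels; 3H counted by liquid scintillation.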

Anura [2] = experiment: Anesthetic activity in tadpole assessed as loss of righting reflexes at 0.03 to 10 uM pretreated with tadpole followed by compound washout and transfer to fresh water measured up to 1 hr; type: functional, organism-based
Anura [3] = experiment: Anesthetic activity in tadpole assessed as loss of righting reflexes; type: functional, organism-based
[4] = biological target: T1, GABA-A receptor; alpha-1/beta-3/gamma-2 (Homo sapiens); experiment: Induction of [3H]R-mTFD-MPAB photoincorporation at human GABAA receptor alpha1beta3gamma2 expressed in HEK293 TetR cells at 30 uM after 30 mins by liquid scintillation counting method; type: cell-based; procedure, shortened: as §1
[5] = biological target: T1, GABA-A receptor; alpha-1/beta-3/gamma-2 (Homo sapiens); experiment: (§2) Displacement of [3H]muscimol from human GABAA receptor alpha1beta3gamma2 expressed in HEK293 TetR cell membranes after 1 hr by liquid scintillation counting method
Procedure, shortened: (§3)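 Membranes from HEK293 TetR cells expressing human α1β3γ2 GABAA receptor (200 μg protein) in 10 mM phosphate pH 7.4, 200 mM KCl, 1 mM EDTA. Filtered on PEI-treated GF/B filters, washed cold, scintillation counted. Triplicates, mean ± SD.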

[6] = biological target: T1, GABA-A receptor; alpha-1/beta-3/gamma-2 (Homo sapiens); experiment: Induction of [3H]azietomidate photoincorporation at human GABAA receptor alpha1beta3gamma2 expressed in HEK293 TetR cells at 1 uM after 30 mins by liquid scintillation counting method relative to control; type: cell-based
Procedure, shortened: (§4)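 Radioligand resuspended 30 min at 4°C; unlabeled steroid added (0.5% methanol final), 30 min at 4°C. Irradiated 30 min on ice at 365 nm. SDS-PAGE; stained subunit bands excised and counted by liquid scintillation; duplicates, means and ranges.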

[7] = biological target: GABA-A receptor; alpha-1/beta-2/gamma-2 (Homo sapiens) (UniProt P14867+P47870+P18507); experiment: Positive allosteric modulation of human GABAA receptor alpha1beta2gamma2L expressed in Xenopus laevis oocytes assessed as potentiation of GABA chloride current up to 100 uM incubated for 15 to 25 secs by two-electrode voltage clamp assay relative to control; type: cell-based
Procedure, shortened: (§5)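 Xenopus laevis oocytes injected with ~100 ng cRNA of human α1, β2, γ2L (1:1:2). Two-electrode voltage clamp at −50 mV, room temperature, perfused with ND96 pH 7.5. Compound diluted from DMSO stock into ND96 (≤1% DMSO final). Applied 15–25 s with ~3 min washes.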

[8] = biological target: T2, Gamma-aminobutyric acid receptor subunit alpha-1 (Homo sapiens) (UniProt P14867); experiment: Binding affinity to human GABAA receptor alpha1 assessed as photolabeling at 0.7 uM after 30 mins by Coomassie blue staining based fluorographic method relative to control; settings: tested as the 3H-labelled form
T2 sequence (whole entry): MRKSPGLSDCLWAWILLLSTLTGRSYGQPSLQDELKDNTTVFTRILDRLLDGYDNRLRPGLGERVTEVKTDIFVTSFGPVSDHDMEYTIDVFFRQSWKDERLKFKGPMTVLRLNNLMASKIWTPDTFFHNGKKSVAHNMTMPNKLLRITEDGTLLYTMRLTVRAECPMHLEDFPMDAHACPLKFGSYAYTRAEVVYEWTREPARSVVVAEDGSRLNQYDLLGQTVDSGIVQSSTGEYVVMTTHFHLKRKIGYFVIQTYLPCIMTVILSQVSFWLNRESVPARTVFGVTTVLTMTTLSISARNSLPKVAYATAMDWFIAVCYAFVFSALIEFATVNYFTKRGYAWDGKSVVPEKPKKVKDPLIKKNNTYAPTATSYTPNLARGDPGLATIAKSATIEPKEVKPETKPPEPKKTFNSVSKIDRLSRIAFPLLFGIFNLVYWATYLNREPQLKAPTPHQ

Anura [9] = experiment: Potency index, ratio of Alphaxalone EC50 to compound EC50 for anesthetic activity in tadpole; type: functional
[10] = biological target: T1, GABA-A receptor; alpha-1/beta-3/gamma-2 (Homo sapiens); experiment: Induction of [3H]R-mTFD-MPAB photoincorporation at human GABAA receptor alpha1beta3gamma2 expressed in HEK293 TetR cells at 10 uM after 30 mins by liquid scintillation counting method relative to control; type: cell-based; procedure, shortened: as §4
[11] = biological target: T3, GABA-A receptor; alpha-1/beta-3/gamma-2 (Homo sapiens, UniProt P14867+P18507+P28472); experiment: as §2; procedure, shortened: as §3
T3 sequence (P14867 whole entry): T2 sequence (whole entry)
T3 sequence (P18507 whole entry): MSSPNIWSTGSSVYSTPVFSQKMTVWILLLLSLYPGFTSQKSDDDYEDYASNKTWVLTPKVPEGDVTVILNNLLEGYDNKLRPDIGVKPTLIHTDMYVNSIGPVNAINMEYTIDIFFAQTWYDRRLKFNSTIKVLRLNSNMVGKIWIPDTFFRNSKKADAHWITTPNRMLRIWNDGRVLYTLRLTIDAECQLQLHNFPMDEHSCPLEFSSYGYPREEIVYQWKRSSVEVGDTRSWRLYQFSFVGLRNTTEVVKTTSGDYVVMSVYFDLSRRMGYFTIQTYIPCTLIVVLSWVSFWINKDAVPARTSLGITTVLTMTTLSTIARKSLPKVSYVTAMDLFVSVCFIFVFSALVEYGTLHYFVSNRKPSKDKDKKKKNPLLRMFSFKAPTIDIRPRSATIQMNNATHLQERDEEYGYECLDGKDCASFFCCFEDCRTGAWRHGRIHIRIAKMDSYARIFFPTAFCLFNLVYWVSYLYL
T3 sequence (P28472 whole entry): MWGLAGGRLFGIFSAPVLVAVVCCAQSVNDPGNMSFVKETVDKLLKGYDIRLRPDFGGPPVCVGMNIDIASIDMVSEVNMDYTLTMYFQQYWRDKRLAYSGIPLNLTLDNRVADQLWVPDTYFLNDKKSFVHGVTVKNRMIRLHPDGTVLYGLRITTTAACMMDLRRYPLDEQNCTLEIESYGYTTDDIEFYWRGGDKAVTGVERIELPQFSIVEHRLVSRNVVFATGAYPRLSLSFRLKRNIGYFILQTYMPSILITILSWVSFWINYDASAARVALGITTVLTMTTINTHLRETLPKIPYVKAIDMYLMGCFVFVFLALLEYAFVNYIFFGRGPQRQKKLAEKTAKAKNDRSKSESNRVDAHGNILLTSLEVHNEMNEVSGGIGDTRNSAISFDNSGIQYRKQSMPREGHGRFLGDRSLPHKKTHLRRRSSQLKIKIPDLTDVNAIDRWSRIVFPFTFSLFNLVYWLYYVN

[12] = biological target: T4, GABA-A receptor; alpha-1/beta-2/gamma-2 (Homo sapiens, UniProt P14867+P18507+P47870); experiment: Positive allosteric modulation of human GABAA receptor alpha1beta2gamma2L expressed in Xenopus laevis oocytes assessed as potentiation of GABA chloride current incubated for 15 to 25 secs by two-electrode voltage clamp assay; type: cell-based; procedure, shortened: as §5
T4 sequence (P14867 whole entry): T2 sequence (whole entry)
T4 sequence (P47870 whole entry): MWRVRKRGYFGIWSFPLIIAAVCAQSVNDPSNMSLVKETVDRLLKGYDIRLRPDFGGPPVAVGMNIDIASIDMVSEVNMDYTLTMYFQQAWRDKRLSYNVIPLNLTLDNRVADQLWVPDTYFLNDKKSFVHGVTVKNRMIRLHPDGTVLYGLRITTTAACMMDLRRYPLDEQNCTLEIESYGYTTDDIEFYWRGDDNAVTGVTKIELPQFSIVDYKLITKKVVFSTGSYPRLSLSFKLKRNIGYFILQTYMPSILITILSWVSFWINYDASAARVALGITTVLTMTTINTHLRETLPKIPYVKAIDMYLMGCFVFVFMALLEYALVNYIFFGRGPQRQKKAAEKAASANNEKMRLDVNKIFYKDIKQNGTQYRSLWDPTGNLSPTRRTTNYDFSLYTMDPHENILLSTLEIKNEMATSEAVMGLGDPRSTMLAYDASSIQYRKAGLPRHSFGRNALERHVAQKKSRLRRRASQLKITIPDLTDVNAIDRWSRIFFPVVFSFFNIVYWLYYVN
T4 sequence (P18507 whole entry): T3 sequence (P18507 whole entry)

[13] = biological target: T1, GABA-A receptor; alpha-1/beta-3/gamma-2 (Homo sapiens); experiment: Binding affinity to human GABAA receptor alpha1beta3gamma2 expressed in HEK293 TetR cells assessed as photolabeling at 0.4 uM after 30 mins in presence of 300 uM GABA by coomassie blue staining based fluorographic method; type: cell-based; settings: tested as the 3H-labelled form
[14] = biological target: T1, GABA-A receptor; alpha-1/beta-3/gamma-2 (Homo sapiens); experiment: Binding affinity to human GABAA receptor alpha1beta3gamma2 expressed in HEK293 TetR cells assessed as photolabeling at 0.4 uM after 30 mins in presence of 300 uM GABA and 30 uM alphaxalone by coomassie blue staining based fluorographic method; type: cell-based; settings: tested as the 3H-labelled form
[15] = biological target: T1, GABA-A receptor; alpha-1/beta-3/gamma-2 (Homo sapiens); experiment: Binding affinity to human GABAA receptor alpha1beta3gamma2 expressed in HEK293 TetR cells assessed as photolabeling at 0.4 uM after 30 mins in presence of 100 uM bicuculline by coomassie blue staining based fluorographic method; type: cell-based; settings: tested as the 3H-labelled form
[16] = biological target: T5, Gamma-aminobutyric acid receptor subunit beta-3 (Homo sapiens) (UniProt P28472); experiment: Binding affinity to human GABAA receptor beta3 assessed as photolabeling at 0.7 uM after 30 mins by Coomassie blue staining based fluorographic method relative to control; settings: tested as the 3H-labelled form
T5 sequence (whole entry): T3 sequence (P28472 whole entry)

Anura [17] = experiment: Anesthetic activity in tadpole assessed as loss of righting reflexes at 0.01 to 1 uM pretreated with tadpole followed by compound washout and transfer to fresh water measured up to 1 hr; type: functional, organism-based
[18] = biological target: T1, GABA-A receptor; alpha-1/beta-3/gamma-2 (Homo sapiens); experiment: Binding affinity to human GABAA receptor alpha1beta3gamma2 expressed in HEK293 TetR cells assessed as photolabeling at 0.7 uM after 30 mins in presence of 300 uM GABA by coomassie blue staining based fluorographic method; type: cell-based; settings: tested as the 3H-labelled form
[19] = biological target: T1, GABA-A receptor; alpha-1/beta-3/gamma-2 (Homo sapiens); experiment: Binding affinity to human GABAA receptor alpha1beta3gamma2 expressed in HEK293 TetR cells assessed as photolabeling at 0.7 uM after 30 mins in presence of 300 uM GABA and 30 uM alphaxalone by coomassie blue staining based fluorographic method; type: cell-based; settings: tested as the 3H-labelled form
[20] = biological target: T1, GABA-A receptor; alpha-1/beta-3/gamma-2 (Homo sapiens); experiment: Induction of [3H]R-mTFD-MPAB photoincorporation at human GABAA receptor alpha1beta3gamma2 expressed in HEK293 TetR cells at 0.3 to 1 uM after 30 mins by liquid scintillation counting method; type: cell-based; procedure, shortened: as §4
[21] = biological target: T1, GABA-A receptor; alpha-1/beta-3/gamma-2 (Homo sapiens); experiment: Binding affinity to human GABAA receptor alpha1beta3gamma2 expressed in HEK293 TetR cells assessed as photolabeling at 0.7 uM after 30 mins in presence of 100 uM bicuculline by coomassie blue staining based fluorographic method; type: cell-based; settings: tested as the 3H-labelled form
[22] = biological target: T1, GABA-A receptor; alpha-1/beta-3/gamma-2 (Homo sapiens); experiment: Induction of [3H]azietomidate photoincorporation at human GABAA receptor alpha1beta3gamma2 expressed in HEK293 TetR cells at 0.3 to 1 uM after 30 mins by liquid scintillation counting method; type: cell-based; procedure, shortened: as §4

Row | SMILES | Activity (Anura [2]) | EC50 (Anura [3]) | inhibition [5] | fold change (FC) [7] | Activity [8] | Ratio EC50 (Anura [9]) | EC50 [11] | EC50 [12] | Activity [16] | also measured
1 | CC(=O)[C@H]1CC[C@H]2[C@@H]3CC[C@H]4C[C@H](O)CC[C@]4(C)[C@H]3C(=O)C[C@]12C [ALFAXALONE] | inactive | 1900 nM | Dose-dependent effect | – | – | – | – | – | – | Activity [1]: Active; Activity [4]: Active
2 | CC(=O)[C@H]1CC[C@H]2[C@@H]3CC[C@H]4C[C@H](O)CC[C@]4(C)[C@H]3[C@@H](OC(=O)c3c(F)c(F)c(N=[N+]=[N-])c(F)c3F)C[C@]12C | inactive | 720 nM | Dose-dependent effect | 17 | 6% | 2.6 | 770 nM | 500 nM | 10% | Activity [6]: 50%; Activity [10]: 75%; Activity [13]: Active; Activity [14]: Active; Activity [15]: Active
3 | CC(=O)[C@H]1CC[C@H]2[C@@H]3CC[C@H]4C[C@H](O)CC[C@]4(C)[C@H]3C3(C[C@]12C)N=N3 | – | 110 nM | Dose-dependent effect | 30 | 0.2% | 17 | 250 nM | 200 nM | 0.4% | Activity (Anura [17]): inactive; Activity [18]: Active; Activity [19]: Active; Activity [20]: Active; Activity [21]: Active; Activity [22]: Active
